Series [1] has as its target T1, NACHT, LRR and PYD domains-containing protein 3 (Homo sapiens, UniProt Q96P20). In words: Inhibition of NLRP3 inflammasome activation in LPS-primed human THP1 cells assessed as reduction in IL-1beta level preincubated for 1 hr followed by addition of ATP and nigericin further incubated for 1 hrs and measured post ATP addition 1 hr by ELISA method. The format is cell-based, THP-1. For orientation: ELISA stands for enzyme-linked immunosorbent assay.

For series [2], the target named is T1, NACHT, LRR and PYD domains-containing protein 3. In words: Inhibition of NLRP3 inflammasome activation in LPS-primed human THP1 cells assessed as reduction in IL-1beta level at 1 uM preincubated for 1 hr followed by addition of ATP and nigericin further incubated for 1 hrs and measured post ATP addition 1 hr by ELISA method relative to control. The format is cell-based. To be noted: THP-1.

Series [3] in a line: AUC in C57/BL6 mouse at 3 mg/kg, po measured up to 24 hrs by LC-MS/MS analysis. The class given is ADME, organism-based. Also noted: dose 3 mg/kg, time < 24 hr, route oral. To be noted: in vivo. In a few lines:
(§1)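 Mouse PK, composite design, n = 3 per time point, mean values. Dosed 3 mg/kg po in 1% Tween 80 + 99% (0.5%) methyl cellulose in water; 1 mg/kg iv in 5% NMP + 5% solutol + 90% normal saline for bioavailability reference.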

Series [4] in a line: Half life in C57/BL6 mouse at 3 mg/kg, po measured up to 24 hrs by LC-MS/MS analysis. The format is ADME, organism-based. To be noted: in vivo. In a few lines:
as §1

A short description of series [5]: Oral bioavailability in C57/BL6 mouse at 3 mg/kg measured up to 24 hrs by LC-MS/MS analysis. The format is ADME, organism-based. To be noted: in vivo. In a few lines: as §1
The next series concerns Mus musculus. In words: Inhibition of LPS-induced serum IL-1beta production in C57/BL6 mouse at 10 mg/kg, po post-challenge with LPS for 2 hrs followed by ATP-challenge and measured after 30 mins by ELISA method relative to control. The class given is functional. In a few lines:
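Acute LPS+ATP challenge model in female C57BL/6 mice, n = 6/group; single oral dose 10 mg/kg in 1% Tween 80 and 99% methyl cellulose (0.5%); IL-1β compared with vehicle control; error bars SEM.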

The structures appear in SMILES notation.

Experimental findings from ChEMBL document CHEMBL4602705, “Discovery of N-Cyano-sulfoximineurea Derivatives as Potent and Orally Bioavailable NLRP3 Inflammasome Inhibitors” (ACS Med Chem Lett, 2020) are described below.

T1 sequence (Q96P20 whole entry, the tested form may be a part): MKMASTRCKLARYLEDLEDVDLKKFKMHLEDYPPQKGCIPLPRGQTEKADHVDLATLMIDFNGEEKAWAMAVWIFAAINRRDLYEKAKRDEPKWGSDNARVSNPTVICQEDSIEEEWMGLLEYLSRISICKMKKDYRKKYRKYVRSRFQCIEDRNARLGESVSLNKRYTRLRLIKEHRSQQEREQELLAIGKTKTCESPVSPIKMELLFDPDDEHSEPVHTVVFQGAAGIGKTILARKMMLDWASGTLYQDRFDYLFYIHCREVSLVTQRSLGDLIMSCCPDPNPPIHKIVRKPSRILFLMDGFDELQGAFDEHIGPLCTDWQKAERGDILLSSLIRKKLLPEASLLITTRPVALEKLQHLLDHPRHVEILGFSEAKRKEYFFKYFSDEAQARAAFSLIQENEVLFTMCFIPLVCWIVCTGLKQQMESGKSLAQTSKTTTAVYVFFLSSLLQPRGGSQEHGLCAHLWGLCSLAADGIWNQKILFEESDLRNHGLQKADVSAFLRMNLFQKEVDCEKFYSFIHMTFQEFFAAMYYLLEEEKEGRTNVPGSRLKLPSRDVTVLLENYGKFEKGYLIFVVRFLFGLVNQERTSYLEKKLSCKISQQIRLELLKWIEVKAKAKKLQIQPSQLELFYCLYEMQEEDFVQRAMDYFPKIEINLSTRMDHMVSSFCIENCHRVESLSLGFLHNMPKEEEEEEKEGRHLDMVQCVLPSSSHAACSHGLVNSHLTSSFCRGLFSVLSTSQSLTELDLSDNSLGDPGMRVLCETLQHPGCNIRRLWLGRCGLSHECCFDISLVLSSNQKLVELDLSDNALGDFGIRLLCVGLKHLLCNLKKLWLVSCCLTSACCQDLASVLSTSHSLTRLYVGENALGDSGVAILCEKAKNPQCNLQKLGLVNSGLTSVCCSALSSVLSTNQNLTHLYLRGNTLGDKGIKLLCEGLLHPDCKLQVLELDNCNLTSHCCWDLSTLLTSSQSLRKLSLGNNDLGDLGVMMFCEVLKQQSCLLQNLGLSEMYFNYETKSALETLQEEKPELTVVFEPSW

For the molecule `O=C(Nc1c2c(cc3c1CCC3)CCC2)NC(c1ccccc1)C(F)(F)F` (stereo unspecified), in series [1], the IC50 – broadly, the midpoint of a concentration-inhibition curve – was more than 1000 nM. Also, in series [2], the inhibition (usually the share of the control response that was lost under treatment) is less than 50%.

For `N#CN=S(=O)(NC(=O)Nc1c2c(cc3c1CCC3)CCC2)c1ccc(C#N)cc1` (stereo unspecified), the AUC (commonly concentration integrated over time) at 24 h in series [3] came out at 800 ng·h/mL. In addition, the half-life (in general, how long it takes for the measured level to halve) in series [4] is 1.03 h. The bioavailability (as a rule, dose-corrected exposure relative to a reference, in per cent) in series [5] came to 27%. On to `CC(=O)N=S(=O)(NC(=O)Nc1c2c(cc3c1CCC3)CCC2)c1ccc(C)cc1` (stereo unspecified), for which the IC50 in series [1] is more than 1000 nM. Take `Cc1ccc(S(=O)(=NC#N)NC(=O)Nc2c3c(cc4c2CCC4)CCC3)cc1F` (stereo unspecified): the AUC at 24 h in series [3] worked out at 3200 ng·h/mL. The half-life in series [4] is 2.38 h. The bioavailability in series [5] turned out to be 59%. Moreover, testing at 10 mg/kg in the series with Mus musculus gave an inhibition in vivo of 50%. On the same counts, the results for `Cc1ccc(S(=O)(=NC#N)NC(=O)Nc2c3c(cc4c2CCC4)CCC3)cc1` (stereo unspecified) are 4200 ng·h/mL, 2.91 h, 56% and 44%. In the case of `Cc1ccc(S(=O)(=O)Nc2c(Nc3c4c(cc5c3CCC5)CCC4)c(=O)c2=O)cc1`, the half-inhibitory concentration (IC50) in series [1] was more than 1000 nM. Take `Cc1ccc(S(=O)(=NC(N)=O)NC(=O)Nc2c3c(cc4c2CCC4)CCC3)cc1` (stereo unspecified): in series [1], the IC50 is more than 1000 nM. On the same count and under the same terms, the figure for `Cc1ccc(S(=O)(=O)NC(=O)Cc2c3c(cc4c2CCC4)CCC3)cc1` is more than 1000 nM.

For `CON=S(=O)(NC(=O)Nc1c2c(cc3c1CCC3)CCC2)c1ccc(C)cc1` (stereo unspecified), the concentration for half-maximal inhibition (IC50) in series [1] was more than 1000 nM. For the molecule `CN=S(=O)(NC(=O)Nc1c2c(cc3c1CCC3)CCC2)c1ccc(C)cc1` (stereo unspecified), the IC50 in series [1] was more than 1000 nM. On the same count and under the same terms, the figure for `Cc1ccc(S(=O)(=Nc2ccc(F)cc2)NC(=O)Nc2c3c(cc4c2CCC4)CCC3)cc1` (stereo unspecified) is more than 1000 nM. Same read-out and setting: as for `Cc1ccc(S(=O)(=O)NC(=O)C(=O)Nc2c3c(cc4c2CCC4)CCC3)cc1`, the figure is more than 1000 nM. In series [3], `N#CN=S(=O)(NC(=O)Nc1c2c(cc3c1CCC3)CCC2)c1cccnc1` (stereo unspecified) showed an area under the curve (AUC) at 24 h of 1280 ng·h/mL. The same molecule had a half-life in series [4] of 1.66 h. Moreover, the bioavailability in series [5] amounted to 24%.

With `CCOC(=O)N=S(=O)(NC(=O)Nc1c2c(cc3c1CCC3)CCC2)c1ccc(C)cc1` (stereo unspecified), the IC50 in series [1] is more than 1000 nM.

Consider `Cc1ccc(S(=O)(=O)NC(=O)C(=O)c2c3c(cc4c2CCC4)CCC3)cc1`, for which the half-maximal inhibitory concentration (IC50) in series [1] was more than 1000 nM.

As for `Cc1ccc(S(=O)(=Nc2ccn[nH]2)NC(=O)Nc2c3c(cc4c2CCC4)CCC3)cc1` (stereo unspecified), the IC50 in series [1] is more than 1000 nM. In series [3], `N#CN=S(=O)(NC(=O)Nc1c2c(cc3c1CCC3)CCC2)c1ccccn1` (stereo unspecified) returned an AUC at 24 h of 8200 ng·h/mL. Besides, in series [4], the half-life was 5.2 h. This molecule had a bioavailability in series [5] of 97%. Moreover, the inhibition in vivo (in general, the relative decrease from the control value, in per cent) at 10 mg/kg in the series with Mus musculus worked out at 57%.

As to `Cc1ccc(S(=O)(=O)N/C(=N\C#N)Nc2c3c(cc4c2CCC4)CCC3)cc1`, the IC50 in series [1] is more than 1000 nM. On the same count and under the same terms, the figure for `Cc1ccc(S(=O)(=O)NC(=O)C(O)c2c3c(cc4c2CCC4)CCC3)cc1` (stereo unspecified) is more than 1000 nM. Take `N#CC(NC(=O)Nc1c2c(cc3c1CCC3)CCC2)c1ccccc1` (stereo unspecified): the IC50 in series [1] is more than 1000 nM. In addition, the inhibition in series [2] was less than 50%. Take `Cc1ccc(S(=O)(=O)NS(=O)(=O)Nc2c3c(cc4c2CCC4)CCC3)cc1`: the IC50 in series [1] was more than 1000 nM. Regarding `Cc1ccc(S(=O)(=NCC(F)(F)F)NC(=O)Nc2c3c(cc4c2CCC4)CCC3)cc1` (stereo unspecified), the IC50 in series [1] was more than 1000 nM. Still for that read-out and setting: as for `O=C(Nc1c2c(cc3c1CCC3)CCC2)NC1(c2ccccc2)COC1`, the figure is more than 1000 nM. `N#CN=S(=O)(NC(=O)Nc1c2c(cc3c1CCC3)CCC2)c1cccc(C#N)c1` (stereo unspecified) had an AUC at 24 h in series [3] of 1200 ng·h/mL. The molecule also gave a half-life in series [4] of 1.13 h. Also, in series [5], the bioavailability stood at 40%.
